Source: ChEMBL document CHEMBL1629596, “Antileishmanial activity of 1,3,4-thiadiazolium-2-aminide in mice infected with Leishmania amazonensis” (Antimicrob Agents Chemother, 2009)
Activity calls are given as the source filed them. No cut-off for these calls is given here.

Tests used:
[1] = test system: Leishmania amazonensis; assay: Antileishmanial activity against Leishmania amazonensis infected in CBA/J mouse assessed as reduction of parasite loads in popliteal lymph nodes at 100 mg/kg/day, sc administered 4 weeks after infection 5 dose in a week for 4 weeks measured after 12 weeks; type: functional, organism-based; settings: Popliteal lymph node
Outline: (§1)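 Mice were killed at week 12, 4 weeks after treatment ended. Popliteal lymph nodes and spleens were removed aseptically, weighed and homogenized in Schneider's medium + 10% fetal calf serum. Eight serial 1:10 dilutions were plated in triplicate and incubated at 26°C. Titer was the last dilution with ≥1 parasite by microscopy. Groups were seven mice.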

[2] = test system: Leishmania amazonensis; assay: Antileishmanial activity against Leishmania amazonensis infected in CBA/J mouse assessed as reduction of foot-pad thickness at 100 mg/kg/day, sc administered 4 weeks after infection 5 dose in a week for 4 weeks measured after 12 weeks; type: functional, organism-based
Outline: (§2)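 Sc dosing started day 27 post-infection, 5 doses/week for 4 weeks. Controls got DMSO/PBS vehicle. Footpad swelling was followed to week 12 and recorded as infected-footpad thickness. Groups were seven mice, reported as mean with standard errors.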

[3] = test system: Leishmania amazonensis; assay: Antileishmanial activity against Leishmania amazonensis infected in CBA/J mouse assessed as reduction of parasite loads in spleen at 100 mg/kg/day, sc administered 4 weeks after infection 5 dose in a week for 4 weeks measured after 12 weeks; type: functional, organism-based; outline: as §1
[4] = test system: Leishmania amazonensis; assay: Antileishmanial activity against Leishmania amazonensis infected in CBA/J mouse assessed as reduction of lesion size at 100 mg/kg/day, sc administered 4 weeks after infection 5 dose in a week for 4 weeks measured after 12 weeks; type: functional, organism-based; outline: as §2
[5] = test system: Mus musculus; assay: Toxicity in CBA/J mouse assessed as change in neutrophils count at 22 mg/kg/day, sc administered 5 doses a week for 4 weeks (reference value: 19%); type: organism-based; set-up: route subcutaneous; settings: in vivo, 672 h
Outline: (§3)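 Uninfected mice dosed subcutaneously in DMSO/PBS, 5 doses/week; tail blood taken at week 4 of treatment. Total leukocytes counted in Neubauer chamber; lymphocyte, monocyte and neutrophil values given as percentages.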

[6] = test system: Leishmania amazonensis; assay: Antileishmanial activity against Leishmania amazonensis infected in macrophages assessed as nitric oxide release; type: functional, organism-based
[7] = test system: Leishmania amazonensis; assay: Antileishmanial activity against Leishmania amazonensis infected in CBA/J mouse assessed as increase of nitric oxide production in lymph node cells at 22 mg/kg/day, sc administered 4 weeks after infection 5 dose in a week for 4 weeks measured after 12 weeks; type: functional, organism-based
[8] = test system: Mus musculus; assay: Toxicity in CBA/J mouse assessed as change in alanine aminotransferase level at 22 mg/kg/day, sc administered 5 doses a week for 4 weeks (reference value: 52 +/- 6.2 U/ml); type: organism-based; set-up: route subcutaneous; settings: in vivo, 672 h
[9] = test system: Mus musculus; assay: Toxicity in CBA/J mouse assessed as change in body weight at 22 mg/kg/day, sc administered 5 doses a week for 4 weeks (reference value: 25 g); type: organism-based; set-up: route subcutaneous; settings: in vivo, 672 h
[10] = test system: Leishmania amazonensis; assay: Antileishmanial activity against Leishmania amazonensis infected in CBA/J mouse assessed as reduction of parasite loads in spleen at 22 mg/kg/day, sc administered 4 weeks after infection 5 dose in a week for 4 weeks measured after 12 weeks; type: functional, organism-based
Outline: (§4)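 Week 12 postinfection (4 weeks after last dose): popliteal lymph nodes and spleens removed aseptically, weighed, homogenized in Schneider's medium + 10% FCS; eight 1:10 serial dilutions in triplicate, incubated at 26°C, read by inverted microscope; titer = last dilution with at least one parasite. Seven animals; subcutaneous dosing in DMSO/PBS, 5 doses/week for 4 weeks.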

[11] = test system: Leishmania amazonensis; assay: Antileishmanial activity against Leishmania amazonensis infected in CBA/J mouse assessed as reduction of foot-pad thickness at 22 mg/kg/day, sc administered 4 weeks after infection 5 dose in a week for 4 weeks measured after 12 weeks; type: functional, organism-based
Outline: (§5)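 Infected footpad thickness measured as lesion size, followed to week 12 postinfection. Subcutaneous dosing in DMSO/PBS vehicle began 27 days after infection, 5 doses a week for 4 weeks; controls received vehicle alone. Groups of seven mice, mean ± SEM.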

[12] = test system: Mus musculus; assay: Toxicity in CBA/J mouse assessed as change in lymphocytes count at 22 mg/kg/day, sc administered 5 doses a week for 4 weeks (reference value: 75%); type: organism-based; set-up: route subcutaneous; settings: in vivo, 672 h; outline: as §3
[13] = test system: Leishmania amazonensis; assay: Antileishmanial activity against Leishmania amazonensis infected in CBA/J mouse assessed as reduction of parasite loads in popliteal lymph nodes at 22 mg/kg/day, sc administered 4 weeks after infection 5 dose in a week for 4 weeks measured after 12 weeks; type: functional, organism-based; settings: Popliteal lymph node; outline: as §4
[14] = test system: Mus musculus; assay: Toxicity in CBA/J mouse assessed as change in monocytes count at 22 mg/kg/day, sc administered 5 doses a week for 4 weeks (reference value: 5%); type: organism-based; set-up: route subcutaneous; settings: in vivo, 672 h; outline: as §3
[15] = test system: Mus musculus; assay: Toxicity in CBA/J mouse assessed as change in aspartate aminotransferase level at 22 mg/kg/day, sc administered 5 doses a week for 4 weeks (reference value: 51 +/- 6.8 U/ml); type: organism-based; set-up: route subcutaneous; settings: in vivo, 672 h
[16] = test system: Mus musculus; assay: Toxicity in CBA/J mouse assessed as change in white blood cell count at 22 mg/kg/day, sc administered 5 doses a week for 4 weeks (reference value: 14 x 10^3 ul); type: organism-based; set-up: route subcutaneous; settings: in vivo, 672 h; outline: as §3
[17] = test system: Mus musculus; assay: Toxicity in CBA/J mouse assessed as change in aspartate aminotransferase level at 24 mg/kg/day, sc administered 5 doses a week for 4 weeks (reference value: 51 +/- 6.8 U/ml); type: organism-based; set-up: route subcutaneous; settings: in vivo, 672 h
[18] = test system: Leishmania amazonensis; assay: Antileishmanial activity against Leishmania amazonensis infected in CBA/J mouse assessed as reduction of foot-pad thickness at 24 mg/kg/day, sc administered 4 weeks after infection 5 dose in a week for 4 weeks measured after 12 weeks; type: functional, organism-based; outline: as §5
[19] = test system: Mus musculus; assay: Toxicity in CBA/J mouse assessed as change in monocytes count at 24 mg/kg/day, sc administered 5 doses a week for 4 weeks (reference value: 5%); type: organism-based; set-up: route subcutaneous; settings: in vivo, 672 h; outline: as §3
[20] = test system: Leishmania amazonensis; assay: Antileishmanial activity against Leishmania amazonensis infected in CBA/J mouse assessed as reduction of parasite loads in popliteal lymph nodes at 24 mg/kg/day, sc administered 4 weeks after infection 5 dose in a week for 4 weeks measured after 12 weeks; type: functional, organism-based; settings: Popliteal lymph node; outline: as §4
[21] = test system: Mus musculus; assay: Toxicity in CBA/J mouse assessed as change in white blood cell count at 24 mg/kg/day, sc administered 5 doses a week for 4 weeks (reference value: 14 x 10^3 ul); type: organism-based; set-up: route subcutaneous; settings: in vivo, 672 h; outline: as §3
[22] = test system: Mus musculus; assay: Toxicity in CBA/J mouse assessed as change in body weight at 24 mg/kg/day, sc administered 5 doses a week for 4 weeks (reference value: 25 g); type: organism-based; set-up: route subcutaneous; settings: in vivo, 672 h
[23] = test system: Mus musculus; assay: Toxicity in CBA/J mouse assessed as change in lymphocytes count at 24 mg/kg/day, sc administered 5 doses a week for 4 weeks (reference value: 75%); type: organism-based; set-up: route subcutaneous; settings: in vivo, 672 h; outline: as §3
[24] = test system: Mus musculus; assay: Toxicity in CBA/J mouse assessed as change in alanine aminotransferase level at 24 mg/kg/day, sc administered 5 doses a week for 4 weeks (reference value: 52 +/- 6.2 U/ml); type: organism-based; set-up: route subcutaneous; settings: in vivo, 672 h
[25] = test system: Mus musculus; assay: Toxicity in CBA/J mouse assessed as change in neutrophils count at 24 mg/kg/day, sc administered 5 doses a week for 4 weeks (reference value: 19%); type: organism-based; set-up: route subcutaneous; settings: in vivo, 672 h; outline: as §3
[26] = test system: Leishmania amazonensis; assay: Antileishmanial activity against Leishmania amazonensis infected in CBA/J mouse assessed as reduction of parasite loads in spleen at 24 mg/kg/day, sc administered 4 weeks after infection 5 dose in a week for 4 weeks measured after 12 weeks; type: functional, organism-based; outline: as §4
[27] = test system: Leishmania amazonensis; assay: Antileishmanial activity against Leishmania amazonensis infected in CBA/J mouse assessed as reduction of lesion size at 24 mg/kg/day, sc administered 4 weeks after infection 5 dose in a week for 4 weeks measured after 12 weeks; type: functional, organism-based; outline: as §5

Molecule: MEGLUMINE ANTIMONATE
- Activity [1]: Active
- Activity [2]: Active
- Activity [3]: Active
- Activity [4]: inactive

Molecule: COc1ccc(/C=C/c2sc(Nc3ccccc3)n[n+]2-c2ccccc2)cc1.[Cl-]
- Activity [5]: 25%
- Activity [6]: Active
- Activity [7]: Active
- Activity [8]: 57 U/ml
- Activity [9]: 27 g
- Activity [10]: Active
- Activity [11]: Active
- Activity [12]: 69%
- Activity [13]: Active
- Activity [14]: 5%
- Activity [15]: 53 U/ml
- Activity [16]: 12 ×10³ /uL

Molecule: C(=C\c1sc(Nc2ccccc2)n[n+]1-c1ccccc1)/c1ccccc1.[Cl-]
- Activity [17]: 48 U/ml
- Activity [18]: Active
- Activity [6]: Active
- Activity [19]: 5%
- Activity [20]: Active
- Activity [21]: 12 ×10³ /uL
- Activity [22]: 26 g
- Activity [23]: 70%
- Activity [24]: 58 U/ml
- Activity [25]: 24%
- Activity [26]: Active
- Activity [27]: inactive
